Measurements taken from ChEMBL document CHEMBL2150944, “Antimalarial activity of pyrroloiminoquinones from the Australian marine sponge Zyzzya sp” (J Med Chem, 2012).
Where a name gives a salt, the structure may show the parent alone. Active and inactive are the calls of the source. The calls are words filed in the database; no cut-off is given here.

Assays:
XRS6 = experiment: Cytotoxicity against Chinese hamster Xrs-6 cells; assay type: cell-based; settings: Cricetulus griseus
HCT-116 = experiment: Cytotoxicity against human HCT116 cells; assay type: functional, cell-based
[1] = target: DNA topoisomerase 2-alpha (Homo sapiens) (UniProt P11388); experiment: Inhibition of topoisomerase 2 by decatenation assay
Chain of DNA topoisomerase 2-alpha (Homo sapiens) (P11388 whole entry): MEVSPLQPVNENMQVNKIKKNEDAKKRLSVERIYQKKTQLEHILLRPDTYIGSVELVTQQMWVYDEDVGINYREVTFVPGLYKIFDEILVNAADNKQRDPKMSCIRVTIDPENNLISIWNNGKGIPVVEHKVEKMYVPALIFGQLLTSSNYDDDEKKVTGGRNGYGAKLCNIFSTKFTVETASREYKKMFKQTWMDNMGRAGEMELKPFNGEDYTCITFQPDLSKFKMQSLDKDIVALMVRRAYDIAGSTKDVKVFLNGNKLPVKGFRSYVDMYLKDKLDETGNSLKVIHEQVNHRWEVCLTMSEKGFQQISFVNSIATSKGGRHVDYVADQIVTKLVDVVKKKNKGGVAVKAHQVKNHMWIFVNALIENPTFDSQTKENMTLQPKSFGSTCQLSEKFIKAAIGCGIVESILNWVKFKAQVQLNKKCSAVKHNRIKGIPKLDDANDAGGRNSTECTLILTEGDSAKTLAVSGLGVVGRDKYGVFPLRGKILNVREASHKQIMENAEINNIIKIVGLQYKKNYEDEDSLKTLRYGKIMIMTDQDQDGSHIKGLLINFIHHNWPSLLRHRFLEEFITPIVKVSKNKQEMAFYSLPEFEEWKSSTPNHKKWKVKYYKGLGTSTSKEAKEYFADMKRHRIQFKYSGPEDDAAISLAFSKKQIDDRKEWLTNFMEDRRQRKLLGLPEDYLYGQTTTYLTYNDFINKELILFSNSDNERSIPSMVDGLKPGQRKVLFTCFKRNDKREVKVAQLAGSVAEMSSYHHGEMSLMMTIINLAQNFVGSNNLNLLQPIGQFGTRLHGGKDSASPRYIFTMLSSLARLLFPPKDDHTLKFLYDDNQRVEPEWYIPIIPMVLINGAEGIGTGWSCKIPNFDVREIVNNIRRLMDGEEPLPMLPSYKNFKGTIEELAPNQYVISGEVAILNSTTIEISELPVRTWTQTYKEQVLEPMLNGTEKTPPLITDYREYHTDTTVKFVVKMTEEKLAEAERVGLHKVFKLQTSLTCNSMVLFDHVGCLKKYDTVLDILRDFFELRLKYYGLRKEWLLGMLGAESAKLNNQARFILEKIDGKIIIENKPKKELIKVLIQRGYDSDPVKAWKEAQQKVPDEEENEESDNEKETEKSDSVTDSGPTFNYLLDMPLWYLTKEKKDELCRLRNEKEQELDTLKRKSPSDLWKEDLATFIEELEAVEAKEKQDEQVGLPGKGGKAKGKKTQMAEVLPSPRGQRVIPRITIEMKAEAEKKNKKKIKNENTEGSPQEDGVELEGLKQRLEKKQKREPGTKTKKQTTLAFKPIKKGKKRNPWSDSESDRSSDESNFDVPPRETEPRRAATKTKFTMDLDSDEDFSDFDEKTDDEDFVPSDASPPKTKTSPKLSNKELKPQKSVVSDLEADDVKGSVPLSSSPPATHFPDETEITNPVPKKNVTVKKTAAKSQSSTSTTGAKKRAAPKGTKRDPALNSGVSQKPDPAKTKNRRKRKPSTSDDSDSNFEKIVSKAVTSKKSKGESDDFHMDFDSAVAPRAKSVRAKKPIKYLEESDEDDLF

Plasmodium berghei [2] = experiment: Antimalarial activity against chloroquine-sensitive Plasmodium berghei ANKA infected in Swiss albino mouse assessed as suppression of parasitemia at 8 mg/kg/day, ip measured on day 1 post infection by Giemsa staining relative to control; assay type: functional; settings: route intraperitoneal
Plasmodium falciparum [3] = experiment: Antimalarial activity against chloroquine-sensitive Plasmodium falciparum 3D7 ring stage assessed as growth inhibition upto 360 nM after 10 hrs by [3H]-hypoxanthine incorporation assay; assay type: functional, organism-based
Procedure, shortened: (§1)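 Synchronous 3D7 rings (~10−16 h post-invasion) or trophozoites (~24−30 h post-invasion) were used at 0.5% parasitemia and 5% hematocrit. Cultures were exposed to compound or 0.04% DMSO vehicle for 4, 6 or 10 h, then washed. Triplicate wells received 0.5 μCi 3H-hypoxanthine, and incorporation was counted after ~48−72 h. Results are % growth versus matched vehicle controls, from ≥2 independent experiments.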

Plasmodium falciparum [4] = experiment: Antimalarial activity against chloroquine-sensitive Plasmodium falciparum 3D7 trophozoite stage assessed as growth inhibition at 360 nM after 10 hrs by [3H]-hypoxanthine incorporation assay; assay type: functional, organism-based; procedure, shortened: as §1
Plasmodium berghei [5] = experiment: Antimalarial activity against chloroquine-sensitive Plasmodium berghei ANKA infected in Swiss albino mouse assessed as suppression of parasitemia at 8 mg/kg/day, ip measured on day 4 post infection by Giemsa staining relative to control; assay type: functional; settings: route intraperitoneal
Plasmodium falciparum [6] = experiment: Antimalarial activity against chloroquine-sensitive Plasmodium falciparum 3D7 trophozoite stage assessed as growth inhibition at 180 nM after 10 hrs by [3H]-hypoxanthine incorporation assay; assay type: functional, organism-based; procedure, shortened: as §1
[7] = Half life in mouse liver microsomes at 1 uM after 60 mins; assay type: ADME, Microsome
Procedure, shortened: (§2)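 1 μM compound incubated at 37 °C with human or mouse liver microsomes (0.4 mg/mL protein) in 0.1 M phosphate pH 7.4. Reaction started with an NADPH-regenerating system plus MgCl2 and quenched with ice-cold acetonitrile at time points up to 60 min. Parent loss is followed by LC−MS and fitted to exponential decay, giving half-life and in vitro CLint.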

[8] = Plasma concentration in Swiss mouse at 8 mg/kg, sc administered as suspension measured 1 hr post dose; assay type: ADME, organism-based; parameters: dose 8 mg/kg, route subcutaneous
Procedure, shortened: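 Nonfasted male Swiss outbred mice (26−34 g) received a nominal 8 mg/kg subcutaneously into the dorsal skinfold. The compound was given as a suspension in saline vehicle containing 5−7% DMSO. Blood was taken by cardiac puncture under isoflurane at 0.25, 1 or 4 h, with n = 2 mice per time point, into stabilizer-containing heparinized tubes. Plasma was acetonitrile-precipitated and quantified by UPLC−MS.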

[9] = Toxicity in Swiss albino mouse for 4 days; assay type: organism-based; settings: in vivo
Procedure, shortened: (§3)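 Healthy mice dosed subcutaneously daily for 4 consecutive days, compound in Tween 80/ethanol (7/3 v/v) diluted 10-fold in distilled water (~0.2 mL). Mice are assessed before and after dosing for weight loss >10%, ruffled coat, shaking, severe pallor, reduced activity and behaviour changes.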

[10] = Selectivity index, ratio of IC50 for human HEK293 cells to IC50 for chloroquine-resistant Plasmodium falciparum Dd2; assay type: toxicity, cell-based; settings: read-out: Ratio IC50
Plasmodium falciparum [11] = experiment: Antimalarial activity against chloroquine-resistant Plasmodium falciparum Dd2 assessed as growth inhibition after 72 hrs by DAPI staining; assay type: functional, organism-based; settings: Dd2, 72 h
Procedure, shortened: (§4)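 P. falciparum 3D7 or Dd2 at 2% or 3% parasitemia, 0.3% hematocrit, exposed 72 h at 37 °C, 5% CO2. Staining with DAPI plus saponin and Triton X-100, 5 h at room temperature in the dark, then confocal imaging and automated counting of parasite spots. Percent inhibition is calculated against DMSO and 2 μM artemisinin controls.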

[12] = Intrinsic clearance in mouse liver microsomes assessed as per mg of protein at 1 uM after 60 mins; assay type: ADME, Microsome; settings: read-out: CLH; procedure, shortened: as §2
[13] = Half life in human liver microsomes at 1 uM after 60 mins; assay type: ADME, Microsome; procedure, shortened: as §2
[14] = Intrinsic clearance in human liver microsomes assessed as per mg of protein at 1 uM after 60 mins; assay type: ADME, Microsome; settings: read-out: CLH; procedure, shortened: as §2
Plasmodium berghei [15] = experiment: Antimalarial activity against chloroquine-sensitive Plasmodium berghei ANKA infected in Swiss albino mouse assessed as suppression of parasitemia at 8 mg/kg/day, ip measured on day 3 post infection by Giemsa staining relative to control; assay type: functional; settings: route intraperitoneal
HEK293 = experiment: Cytotoxicity against human HEK293 cells assessed as growth inhibition after 72 hrs by Alamar blue assay; assay type: cell-based; settings: HEK293, 72 h
Procedure, shortened: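 HEK293 adherent cells (3000/well) were incubated with compound for 72 h at 37 °C and 5% CO2. Medium was removed, then 10% Alamar Blue was added for 5−6 h. Fluorescence was read at ex 535/em 590 nm. Inhibition was normalised to DMSO and 10 μM puromycin controls. IC50 came from nonlinear variable-slope regression of % inhibition against log dose.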

Plasmodium falciparum [16] = experiment: Antimalarial activity against chloroquine-sensitive Plasmodium falciparum 3D7 assessed as growth inhibition after 72 hrs by DAPI staining; assay type: functional, organism-based; settings: 3D7, 72 h; procedure, shortened: as §4
[17] = Selectivity index, ratio of IC50 for human HEK293 cells to IC50 for chloroquine-sensitive Plasmodium falciparum 3D7; assay type: toxicity, cell-based; settings: read-out: Ratio IC50
Plasmodium berghei [18] = experiment: Antimalarial activity against chloroquine-sensitive Plasmodium berghei ANKA infected in Swiss albino mouse assessed as suppression of parasitemia at 8 mg/kg/day, ip measured on day 2 post infection by Giemsa staining relative to control; assay type: functional; settings: route intraperitoneal
Mus musculus [19] = experiment: Toxicity in Swiss albino mouse assessed as shaking upto 4 mg/kg/day, sc for 4 days; assay type: organism-based; parameters: route subcutaneous; settings: in vivo, 96 h; procedure, shortened: as §3
Mus musculus [20] = experiment: Toxicity in Swiss albino mouse assessed as ruffled coat upto 4 mg/kg/day for 4 days; assay type: organism-based; settings: in vivo, 96 h; procedure, shortened: as §3
Mus musculus [21] = experiment: Toxicity in Swiss albino mouse assessed as reduced activity upto 4 mg/kg/day, sc for 4 days; assay type: organism-based; parameters: route subcutaneous; settings: in vivo, 96 h; procedure, shortened: as §3
Plasmodium falciparum [22] = experiment: Antimalarial activity against chloroquine-sensitive Plasmodium falciparum 3D7 trophozoite stage assessed as growth inhibition at 204 nM after 10 hrs by [3H]-hypoxanthine incorporation assay; assay type: functional, organism-based
Procedure, shortened: (§5)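 Synchronous 3D7 rings (~10−16 h post-invasion) or trophozoites (~24−30 h post-invasion), 0.5% parasitemia, 5% hematocrit, exposed 4, 6 or 10 h to compound or 0.04% DMSO vehicle. Cultures are washed, plated in triplicate with 0.5 μCi 3H-hypoxanthine, and incorporation is counted after ~48−72 h. Percent growth is relative to matched vehicle controls, from at least two independent experiments.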

Plasmodium falciparum [23] = experiment: Antimalarial activity against chloroquine-sensitive Plasmodium falciparum 3D7 ring stage assessed as growth inhibition at 408 nM after 10 hrs by [3H]-hypoxanthine incorporation assay; assay type: functional, organism-based; procedure, shortened: as §5
[24] = Plasma concentration in Swiss mouse at 8 mg/kg, sc administered as solution measured 1 hr post dose; assay type: ADME, organism-based; parameters: dose 8 mg/kg, route subcutaneous
Procedure, shortened: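 Nonfasted male Swiss outbred mice (26−34 g), nominal 8 mg/kg subcutaneous into the dorsal skinfold in saline vehicle with 5−7% DMSO. Blood is drawn by cardiac puncture under isoflurane at 0.25, 1 or 4 h (n = 2 per time point) into stabilizer. Plasma is precipitated with acetonitrile and quantified by UPLC−MS against standards in blank mouse plasma.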

Plasmodium falciparum [25] = experiment: Antimalarial activity against chloroquine-sensitive Plasmodium falciparum 3D7 trophozoite stage assessed as growth inhibition at 408 nM after 10 hrs by [3H]-hypoxanthine incorporation assay; assay type: functional, organism-based; procedure, shortened: as §5
Mus musculus [26] = experiment: Toxicity in Swiss albino mouse assessed as behaviour changes upto 4 mg/kg/day, sc for 4 days; assay type: organism-based; parameters: route subcutaneous; settings: in vivo, 96 h; procedure, shortened: as §3
Mus musculus [27] = experiment: Toxicity in Swiss albino mouse assessed as body weight loss > 10 % at 8 mg/kg/day, sc for 4 days; assay type: organism-based; parameters: route subcutaneous; settings: in vivo, 96 h; procedure, shortened: as §3
Plasmodium falciparum [28] = experiment: Antimalarial activity against chloroquine-sensitive Plasmodium falciparum 3D7 ring stage assessed as growth inhibition at 204 nM after 10 hrs by [3H]-hypoxanthine incorporation assay; assay type: functional, organism-based; procedure, shortened: as §5
Plasmodium berghei [29] = experiment: Antimalarial activity against chloroquine-sensitive Plasmodium berghei ANKA infected in Swiss albino mouse assessed as suppression of parasitemia at 4 mg/kg/day, ip measured on day 4 post infection by Giemsa staining; assay type: functional, organism-based
Mus musculus [30] = experiment: Toxicity in Swiss albino mouse assessed as severe pallor upto 4 mg/kg/day, sc for 4 days; assay type: organism-based; parameters: route subcutaneous; settings: in vivo, 96 h; procedure, shortened: as §3
Mus musculus [31] = experiment: Toxicity in Swiss albino mouse assessed as ruffled coat at 8 mg/kg/day for 4 days; assay type: organism-based; settings: in vivo, 96 h; procedure, shortened: as §3
Mus musculus [32] = experiment: Toxicity in Swiss albino mouse assessed as body weight loss > 10 % upto 4 mg/kg/day, sc for 4 days; assay type: organism-based; parameters: route subcutaneous; settings: in vivo, 96 h; procedure, shortened: as §3
Mus musculus [33] = experiment: Toxicity in Swiss albino mouse assessed as reduced activity at 8 mg/kg/day, sc for 4 days; assay type: organism-based; parameters: route subcutaneous; settings: in vivo, 96 h; procedure, shortened: as §3

O=C1C(NCCc2ccc(O)cc2)=CC2=NCCc3c[nH]c1c32 [MAKALUVAMINE D]
IC50 (XRS6): 80 nM | IC50 (HCT-116): > 170 nM

Cn1cc2c3c1C(=O)C(N/C=C/c1ccc(O)cc1)=CC3=NCC2 [MAKALUVAMINE E]
IC50 (XRS6): 80 nM | IC50 (HCT-116): > 170 nM

O=C1C(NC2Cc3cc(Br)c(O)cc3S2)=CC2=NCCc3c[nH]c1c32 (stereo not drawn) [MAKALUVAMINE F]
IC90 [1]: 25000 nM | IC50 (XRS6): 80 nM | IC50 (HCT-116): > 170 nM

Cn1cc2c3c1C(=O)C(N/C=C/c1ccc(O)cc1)=CC3=[N+](C)CC2.O=C([O-])C(F)(F)F [MAKALUVAMINE G]
Activity (Plasmodium berghei [2]): 10% | growth inhibition (GI) (Plasmodium falciparum [3]): inactive | growth inhibition (GI) (Plasmodium falciparum [4]): Active | Activity (Plasmodium berghei [5]): 48% | growth inhibition (GI) (Plasmodium falciparum [6]): Active | half-life at 1 µM [7]: 7.4 min | concentration at 1 h [8]: < 40 nM | MTD at 96 h [9]: 8 mg/kg/day | selectivity ratio [10]: 51 | IC50 (Plasmodium falciparum [11]): 39 nM | microsomal CLint at 1 µM [12]: 235 µL/min/mg | half-life at 1 µM [13]: 8.8 min | microsomal CLint at 1 µM [14]: 197 µL/min/mg | Activity (Plasmodium berghei [15]): 47% | IC50 (HEK293): 2000 nM | IC50 (Plasmodium falciparum [16]): 36 nM | selectivity ratio [17]: 55 | Activity (Plasmodium berghei [18]): 35%

C[N+]1=C2C=C(NCCc3ccc(O)cc3)C(=O)c3[nH]cc(c32)CC1.O=C([O-])C(F)(F)F [MAKALUVAMINE J TFA SALT]
Activity (Mus musculus [19]): Non-toxic | Activity (Mus musculus [20]): Non-toxic | Activity (Mus musculus [21]): Non-toxic | growth inhibition (GI) (Plasmodium falciparum [22]): Active | growth inhibition (GI) (Plasmodium falciparum [23]): Active | concentration at 1 h [24]: 1700 nM | half-life at 1 µM [7]: 42 min | growth inhibition (GI) (Plasmodium falciparum [25]): Active | Activity (Mus musculus [26]): Non-toxic | selectivity ratio [10]: 54 | Activity (Mus musculus [27]): Toxic | IC50 (Plasmodium falciparum [11]): 22 nM | growth inhibition (GI) (Plasmodium falciparum [28]): Active | microsomal CLint at 1 µM [12]: 41 µL/min/mg | half-life at 1 µM [13]: > 350 min | Activity (Plasmodium berghei [29]): inactive | Activity (Mus musculus [30]): Non-toxic | microsomal CLint at 1 µM [14]: < 5 µL/min/mg | IC50 (HEK293): 1200 nM | Activity (Mus musculus [31]): Toxic | IC50 (Plasmodium falciparum [16]): 25 nM | Activity (Mus musculus [32]): Non-toxic | selectivity ratio [17]: 48 | Activity (Mus musculus [33]): Toxic

Cn1cc2c3c1C(=O)C(NCCc1ccc(O)cc1)=CC3=NCC2 [MAKALUVAMINE K TFA SALT]
selectivity ratio [10]: 4 | IC50 (Plasmodium falciparum [11]): 300 nM | IC50 (HEK293): 1100 nM | IC50 (Plasmodium falciparum [16]): 396 nM | selectivity ratio [17]: 3

C[N+]1=C2C=C(N/C=C/c3ccc(O)cc3)C(=O)c3[nH]cc(c32)CC1 [MAKALUVAMINE L]
selectivity ratio [10]: 66 | IC50 (Plasmodium falciparum [11]): 21 nM | IC50 (HEK293): 1400 nM | IC50 (Plasmodium falciparum [16]): 40 nM | selectivity ratio [17]: 35

Cn1cc2c3c1C(=O)c1[nH]cc(-c4ccc(O)cc4)c1C3=[N+](C)CC2 [TSITSIKAMMAMINE C TRIFLUROACETATE]
growth inhibition (GI) (Plasmodium falciparum [22]): Active | growth inhibition (GI) (Plasmodium falciparum [23]): Active | growth inhibition (GI) (Plasmodium falciparum [25]): Active | selectivity ratio [10]: 200 | IC50 (Plasmodium falciparum [11]): 18 nM | growth inhibition (GI) (Plasmodium falciparum [28]): Active | IC50 (HEK293): 3600 nM | IC50 (Plasmodium falciparum [16]): 13 nM | selectivity ratio [17]: 276
